Only a selection was taken, and hits are over-represented in it overall.
UCH37 DUB inh – inhibitors of human UCH37 deubiquitinase, primary screen, biochemical, Ub-AMC cleavage, fluorescence. Ubiquitin carboxyl-terminal hydrolase isozyme L5 (Homo sapiens), Q9Y5K5. purified proteasome/UCH37. inhibition, % (test concentration not listed). 330,000 tested, 0.33% active;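 active = mean inhibition over replicate wells above about 20%, limit read from the data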;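 note: 0% = compound-free wells with enzyme and 100% = wells lacking proteasome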
Target sequence (Q9Y5K5 whole entry, looked up): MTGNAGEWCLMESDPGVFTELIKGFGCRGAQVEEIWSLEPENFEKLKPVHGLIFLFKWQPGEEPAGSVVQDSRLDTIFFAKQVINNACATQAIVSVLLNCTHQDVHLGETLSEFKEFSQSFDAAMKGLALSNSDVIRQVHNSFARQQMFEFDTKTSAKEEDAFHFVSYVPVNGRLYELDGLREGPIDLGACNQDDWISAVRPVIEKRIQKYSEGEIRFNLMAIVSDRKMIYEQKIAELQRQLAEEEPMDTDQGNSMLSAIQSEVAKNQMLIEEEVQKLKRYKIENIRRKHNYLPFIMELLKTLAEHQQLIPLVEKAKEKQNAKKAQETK
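Test system – human UCH37 enzyme supplied as purified proteasome complex · Incubation – 30 min preincubation with enzyme, 25 min cleavage at room temperature · Detection – AMC fluorescence from Ub-AMC cleavage, excitation 355 nm, emission 460 nm · Benchmarks – no-proteasome wells (full inhibition) and compound-free wells (no inhibition)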
UPR CHOP act – activators of apoptotic CHOP UPR arm, primary screen, cell-based, CHO-CHOP luciferase reporter, luminescence, uHTS; UPR activation; percent of tunicamycin response over DMSO baseline; activation, % at 10 µM; 330,000 tested, 0.34% active; AID 449763, 2010;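 active = at 10 µM dose, activation of 40% or more, normalized to positive control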;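 note: 100% = tunicamycin at 10 µg/mL and 0% = DMSO alone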
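Test system: CHO CHOP reporter cells. Input: 500 CHO-CHOP cells per well. Medium: F12 with 10% FBS. Technique: luciferase luminescence. Measure: percent activation relative to tunicamycin control. Dosing: 10 µM compound, 0.5% DMSO. Timing: 16-18 h cell attachment, then 6 h compound exposure, 37 °C.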
CTSL1 counter – Fasciola hepatica cathepsin L1 inhibitors, primary screen, counter-screen for PFM18AAP inhibitor project, biochemical, QFRET, fluorogenic peptide substrate; recombinant F. hepatica cathepsin L1, Z-Leu-Arg-MCA fluorescence; inhibition, % at 5.96 µM; 300,000 tested, 0.49% active; AID 1906, 2009;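 active = inhibition above the mean of all tested compounds plus 3 SD, set per screening campaign, cut at about 17% in these data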;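 note: 0% = plate median of test compound wells and 100% = 1 µM Z-Phe-Ala-diazomethylketone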
XBP1 UPR activ – activators of adaptive XBP1 UPR arm, primary screen, cell-based, CHO-XBP1 luciferase reporter, luminescence, uHTS; AID 463104, 2010; 330,000 tested, 0.33% active; activation, % at 20 µM; IRE1-XBP1 UPR activation; percent of tunicamycin response, DMSO as zero;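 active = versus positive control, 20 µM dose yields 30% or more activation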;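 note: 100% = tunicamycin at 10 µg/mL and 0% = DMSO only wells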
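assay system = CHO-XBP1 luciferase reporter cells | amount = 1000 cells/well | buffer or medium = F12 plus 10% FBS | compound dosing = single point, 20 µM final compound, 1% DMSO | incubation = 16-18 h cell attachment at 37 °C, then 6 h compound exposure | detection = Steady-Glo luminescence read | controls = tunicamycin 10 µg/mL and vehicle-only wells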
CHOP inh – inhibitors of CHOP promoter induction, primary screen, cell-based, unfolded protein response, luciferase reporter; CHO-K1 CHOP-promoter luciferase, tunicamycin-induced, 15-18 h; AID 2732, 2010; 220,000 tested, 3.8% active; inhibition, % at 10 µM;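 active = compounds that reduced the stress-induced luciferase reporter signal by more than about 70% of percent inhibition, limit read from the data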;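 note: 0% = tunicamycin plus vehicle and 100% = wells without tunicamycin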
Active calls of the source: *.

`COc1cc2c(cc1OC)C1C(=O)c3ccc4c(c3OC1CO2)CC(C(C)C)O4` (configuration not stated) gave UCH37 DUB inh 2.
For COC(=O)C1=C(c2ccc(F)cc2F)C[C@@H]2CC[C@H]1N2C(=O)NCCNC(C)=O the results were UCH37 DUB inh 25*, UPR CHOP act 1 and XBP1 UPR activ -3.
For Cc1cccc(-n2c(O)c(C=Nc3ccc(Br)cn3)c(=O)[nH]c2=O)c1 the results were UCH37 DUB inh 0, UPR CHOP act 1, CTSL1 counter 3, XBP1 UPR activ -2 and CHOP inh 10.
CCCC[N+]1(C)C2CC(OC(=O)[C@H](CO)c3ccccc3)CC1C1OC12 (some centres not stated) was read as CHOP inh -15.
Screening COc1cc(C=NNC(=O)Cn2c([N+](=O)[O-])cnc2C)ccc1OC(=O)N(C)C returned UCH37 DUB inh 3.
`COP(=O)(OC)C(C=O)=NNc1ccc([N+](=O)[O-])cc1` gave UCH37 DUB inh 20*.
CCCCCCn1c(N)c(C(=O)NCCN2CCOCC2)c2nc3ccccc3nc21 was read as UCH37 DUB inh -102, UPR CHOP act -2, CTSL1 counter 6, XBP1 UPR activ 4 and CHOP inh 86*.
O=C(CSC1c2ccccc2-c2ccccc21)NN=Cc1ccccc1C(=O)O was read as UCH37 DUB inh 2.
`Cc1ccc(C)c(CN2CCC(n3nnc4cc(F)ccc43)CC2)c1` gave UCH37 DUB inh 1, UPR CHOP act -1, CTSL1 counter -1, XBP1 UPR activ -7 and CHOP inh 75*.
For NC(N)=NN=Cc1cn(-c2ccccc2)nc1-c1cccs1 the results were UCH37 DUB inh -9.
NC(=N[N+](=O)[O-])N1CCN(C(=O)c2ccccn2)CC1 was read as UCH37 DUB inh 1.
`CCn1c(O)c(C=Nc2ccc(N3CCOCC3)cc2)c(=O)n(CC)c1=S` gave UCH37 DUB inh 7, UPR CHOP act 1, CTSL1 counter 2, XBP1 UPR activ 1 and CHOP inh 8.
Fc1ccc2c(c1)nnn2C1CCN(Cc2c(Cl)cccc2Cl)CC1 was read as UCH37 DUB inh 7, UPR CHOP act -3, CTSL1 counter 3, XBP1 UPR activ -3 and CHOP inh 40.
CCOC(=O)c1c(NC(NC(=O)CF)C(Cl)(Cl)Cl)sc2c1CCCC2 (configuration not stated) was read as UPR CHOP act -1, CTSL1 counter 3, XBP1 UPR activ -4 and CHOP inh 74*.
COc1cc(C=NNP(=S)(c2ccccc2)c2ccccc2)ccc1O was read as UCH37 DUB inh 2.
CCCCn1c(O)c(C(CC)=Nc2ccc(OCC)cc2)c(=O)[nH]c1=O was read as UCH37 DUB inh 0, UPR CHOP act -2, CTSL1 counter 0, XBP1 UPR activ -2 and CHOP inh 91*.
For CC(C)(C)c1cc([N+](=O)[O-])cc(C(C)(C)C)c1O the results were UCH37 DUB inh 5, UPR CHOP act 3, CTSL1 counter 1, XBP1 UPR activ 14 and CHOP inh 73*.
Screening Cc1ccc(/C=C2/C(=O)NC(=O)N(CCc3ccc(F)cc3)C2=O)o1 returned UCH37 DUB inh 2, UPR CHOP act 1, CTSL1 counter 2, XBP1 UPR activ -2 and CHOP inh 83*.
`NC(=N[N+](=O)[O-])N1CCN(C(=O)OC2CCCC2)CC1` gave UCH37 DUB inh 1.
C=CCN1CC[C@]23c4c5ccc(O)c4O[C@@H]2/C(=N/N=C2\CC[C@@]4(O)C6Cc7ccc(O)c8c7[C@@]4(CCN6CC=C)[C@@H]2O8)CC[C@@]3(O)C1C5 was read as CHOP inh 8.
For Oc1ccc(C=NNP(=S)(c2ccccc2)c2ccccc2)cc1 the results were UCH37 DUB inh 4.
Screening CCC(C)N1C(=O)NC(=O)C2(Cc3c(ccc4ccccc34)N(C)C2)C1=O (configuration not stated) returned UCH37 DUB inh 2, UPR CHOP act 1, CTSL1 counter 5, XBP1 UPR activ -1 and CHOP inh 76*.
`CCOC(=O)Cn1cc([N+](=O)[O-])nc1[N+](=O)[O-]` gave UCH37 DUB inh -3, UPR CHOP act -3, CTSL1 counter 18*, XBP1 UPR activ -4 and CHOP inh -51.
`COC(=O)C1C2c3ccccc3OC1(C)N=c1sc(=Cc3cnn(C)c3)c(=O)n12` (configuration not stated) gave UCH37 DUB inh 2.
COc1ccc(N(CC(=O)NCc2ccc3c(c2)OCO3)S(C)(=O)=O)cc1OC was read as UCH37 DUB inh 1, UPR CHOP act 0, CTSL1 counter 0, XBP1 UPR activ 1 and CHOP inh 47.
CC12CN3CCN(CC(C3)C1=NNC(N)=O)C2 was read as UCH37 DUB inh 3.
`CCc1ccc(N2C(=O)NC(=O)/C(=C/c3cccn3CCOc3ccc(C)cc3)C2=O)cc1` gave UCH37 DUB inh -28, UPR CHOP act 9, CTSL1 counter 0, XBP1 UPR activ 8 and CHOP inh 90*.
CCOC(=O)C1=C(N)Oc2cc(C)oc(=O)c2C12C(=O)N1c3c(cccc32)C(C)CC1(C)C (configuration not stated) was read as UCH37 DUB inh 4, UPR CHOP act -1, CTSL1 counter 0, XBP1 UPR activ -2 and CHOP inh 83*.
Screening CCCCCC(=NO)c1c(C)[nH]c2ccccc12 returned UCH37 DUB inh 1.
`Cc1cc(C)cc(N2C(=O)NC(=O)/C(=C\c3cccn3-c3ccc(Cl)cc3)C2=O)c1` gave UCH37 DUB inh 0, UPR CHOP act 271*, CTSL1 counter 1, XBP1 UPR activ -7 and CHOP inh 30.
CC(C)(C)NC(=S)N=C(N)N[N+](=O)[O-] was read as UCH37 DUB inh 3.
`CCCCn1c(N)c(C(=O)NCc2cccs2)c2nc3ccccc3nc21` gave UCH37 DUB inh -355, UPR CHOP act -1, CTSL1 counter -2, XBP1 UPR activ -2 and CHOP inh 92*.
